# According to ChEMBL document CHEMBL1148066, “Binding of quinolizidine alkaloids to nicotinic and muscarinic acetylcholine receptors” (J Nat Prod, 1994):
# Columns and labels:
# [1] = Displacement of [3H]nicotin from nicotinic ACh receptor
# Summary of the method: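 Porcine brain membranes (sucrose/K+-phosphate pH 7.0/EDTA homogenate, 100,000 g pellet) incubated with 3H-nicotine and alkaloids (0.5 nM–10 mM) for 40 min at 20°; 1 mM nicotine defines nonspecific binding. Rapid filtration on BSA-presoaked glass fiber filters, saline washes, scintillation counting; triplicates. IC50 = concentration displacing 50% of specific binding.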
# [2] = Displacement of [3H]quinuclidinyl benzilate from muscarinic ACh receptor
# Summary of the method: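 Porcine brain membranes (500 µg protein; 10 mM K+-phosphate pH 7.0, 1 mM EDTA) incubated with 3H-QNB and alkaloids (0.5 nM–10 mM) for 1 h at 20°; atropine blank for nonspecific binding. Stopped with ice-cold 0.9% NaCl, rapid glass-fiber filtration, three washes, scintillation counting; triplicates. IC50 = concentration displacing 50% of specific binding.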
SMILES,IC50 [1],IC50 [2]
CN1C[C@@H]2C[C@H](C1)c1cccc(=O)n1C2,0.05 µM,417 µM
O=C1[C@H]2C[C@@H](CN3CCCC[C@@H]23)[C@H]2CCCCN12,155 µM,118 µM
O=C1[C@H](O)CC[C@@H]2[C@H]3C[C@@H](CN12)[C@@H]1CCCCN1C3,190 µM,74 µM
O=C1CCC[C@@H]2[C@H]3C[C@@H](CN12)[C@@H]1C[C@H](O)CCN1C3,490 µM,140 µM
C=CC[C@H]1NC[C@H]2C[C@@H]1[C@H]1CC(=O)C=CN1C2 [ALBINE],193 µM,33 µM
O=c1cccc2n1C[C@H]1C[C@@H]2CN2CCCC[C@H]12 [ANAGYRINE],2100 µM,132 µM
C=CC[C@@H]1NC[C@@H]2C[C@H]1CN1C(=O)CCC[C@H]21 [ANGUSTIFOLINE],> 500 µM,25 µM
O=c1cccc2n1C[C@@H]1CNC[C@H]2C1 [CYTISINICLINE],0.14 µM,400 µM
O=C1CCC[C@@H]2[C@H]3C[C@@H](CN12)[C@@H]1CCCCN1C3 [LUPANINE],5 µM,114 µM
OC[C@@H]1CCCN2CCCC[C@H]12 [LUPININE],> 500 µM,190 µM
O=C1C=CN2C[C@@H]3C[C@@H](CN4CCCC[C@@H]34)[C@H]2C1 [MULTIFLORINE],> 500 µM,47 µM
C1CCN2C[C@@H]3C[C@@H](CN4CCCC[C@@H]34)[C@H]2C1 [SPARTEINE],331 µM,21 µM
C=CCCN1C[C@H]2C[C@@H](C1)[C@H]1CCCC(=O)N1C2 [TETRAHYDRORHOMBIFOLINE],310 µM,129 µM
